Bioassay records as filed in PubChem BioAssay.
HMGR II inh = inhibitors of E. faecalis class II HMGR, primary screen, biochemical, Enterococcus faecalis; HMG-CoA reductase (Enterococcus faecalis, mvaE); purified E. faecalis HMGR, NADPH absorbance 340 nm kinetic; inhibition, % at 10 µM; actives 0.41% (n = 190,000); AID 1066, 2008;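 active means inhibition above a set limit, the median over all tested compounds plus 3 SD, cut at about 9.5% in these data; inconclusive means no clear call, values can overlap the other calls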;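 further: enzyme runs in reverse so mevalonate oxidation gives rising NADPH absorbance; 0% = complete reaction with DMSO and 100% = background rate lacking mevalonate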
RanGTP-Impb inh = inhibitors of RanGTP-importin-beta interaction, primary screen, biochemical, FRET, CFP-Ran, YFP-importin-beta, homogeneous. actives 1.1% (n = 300,000). Ran GTPase (GTP-bound) - importin-beta complex. inhibition, % (test concentration not listed). cell-free CFP-Ran/YFP-importin-beta FRET ratio;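 active means more than half of the replicate wells show a fall in the fluorescence ratio signal beyond about 16%, limit read from the data, passing the limit was not always enough; inconclusive means exactly half of the replicate wells pass the set limit; inactive means fewer than half of replicates pass the limit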;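 further: 0% = DMSO wells and 100% = Ran loaded with GDP instead of GTP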
Wee1 stabilizer = Wee1 degradation inhibitors, primary screen, cell-based, HeLa, Wee1K328M-luciferase, luminescence. Wee1-like protein kinase (Homo sapiens), P30291. HeLa Luc-Wee1K328M stability; 100% = proteasome inhibitor MG132 effect. reporter increase, % at 5 µM. actives 1.2% (n = 220,000). AID 1321, 2008;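 active means activation above the mean of all tested compounds plus 3 SD, set per screening run, cut at about 8.8% in these data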;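 further: cells exposed to compound for 20 h before luminescence read; 0% = DMSO alone and 100% = MG132 at 30 µM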
Runt-CBFb FRET = inhibitors of RUNX1 Runt–CBFb binding, primary screen, biochemical, FRET, Cerulean-Runt, Venus-CBFb, uHTS; AID 1496, 2009; inhibition, % at 20 µM; Cerulean-Runt/Venus-CBFb FRET ratio 530/480, 1 h; Runt-related transcription factor 1 (Homo sapiens) + Core-binding factor subunit beta …; actives 0.46% (n = 220,000);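 active means inhibition over about 50% at 20 µM in the single-dose screen, limit read from the data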;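 further: 0% = DMSO wells and 100% = excess unlabeled CBFb competitor control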
Target sequence (Q01196 whole entry, looked up): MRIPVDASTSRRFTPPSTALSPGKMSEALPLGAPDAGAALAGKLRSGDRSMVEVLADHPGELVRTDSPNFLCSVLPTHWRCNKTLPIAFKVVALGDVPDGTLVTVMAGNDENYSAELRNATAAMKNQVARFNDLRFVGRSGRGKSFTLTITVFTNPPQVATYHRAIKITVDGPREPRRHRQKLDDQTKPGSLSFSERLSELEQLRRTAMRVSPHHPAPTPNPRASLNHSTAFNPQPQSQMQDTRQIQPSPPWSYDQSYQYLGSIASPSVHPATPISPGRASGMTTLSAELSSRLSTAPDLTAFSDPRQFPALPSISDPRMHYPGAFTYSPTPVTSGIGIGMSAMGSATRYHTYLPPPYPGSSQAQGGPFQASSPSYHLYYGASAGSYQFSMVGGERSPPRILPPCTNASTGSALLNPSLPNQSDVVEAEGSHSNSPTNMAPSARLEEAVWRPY
Target sequence (Q13951 whole entry, looked up): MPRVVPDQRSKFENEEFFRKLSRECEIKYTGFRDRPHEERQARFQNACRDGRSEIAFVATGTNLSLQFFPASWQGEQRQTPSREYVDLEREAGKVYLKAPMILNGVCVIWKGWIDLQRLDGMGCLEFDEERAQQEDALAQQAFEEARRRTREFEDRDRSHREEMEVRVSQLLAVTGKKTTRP
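Assay system: Cerulean-Runt domain fusion protein, energy donor; Signal: fluorescence energy transfer, 422 nm excitation, 530/480 nm emission; Timing: 1 h compound exposure, room temperature; Control set: unlabeled CBFb; Medium: Tris buffer pH 7.5 with salts and BSA; Compound: single test concentration of 20 µM, 1% DMSO final; Probe or stimulus: Venus-CBFb 100 nM.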
Runt-SMMHC FRET = inhibitors of RUNX1 Runt–CBFb-SMMHC binding, primary screen, biochemical, FRET, Cerulean-Runt, Venus-CBFb-SMMHC, uHTS. Runt-related transcription factor 1 (Homo sapiens) + Core-binding factor subunit beta …. Cerulean-Runt/Venus-CBFb-SMMHC FRET ratio 530/480, 1 h. inhibition, % at 20 µM. actives 0.74% (n = 220,000);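 active means mean inhibition across duplicate retests at 20 µM reaching about 50%, limit read from the data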;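 further: 0% = DMSO wells and 100% = wells with excess untagged CBFb-SMMHC; inhibitors lower the FRET ratio by blocking Runt binding to CBFb-SMMHC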
PHOSPHO1 block = PubChem AID 1565 | recombinant PHOSPHO1, absorbance phosphatase assay | actives 1.1% (n = 290,000) | inhibition, % at 13.3 µM | Phosphoethanolamine/phosphocholine phosphatase (Homo sapiens), Q8TCT1; in the data active means inhibition above about 60%
* marks the source's active call; other numbers are inactive results; ? = inconclusive; . = no result shown. The list is not random: actives were taken first. Their share in the collection is about 3.4%.

SMILES	HMGR II inh	RanGTP-Impb inh	Wee1 stabilizer	Runt-CBFb FRET	Runt-SMMHC FRET	PHOSPHO1 block
CS(=O)(=O)c1ccc(Cl)c(NC(=O)CSC(=S)N2CCCC2)c1	.	3.4	.	.	.	14.7
O=C1/C(=C\c2ccccn2)SC(=S)N1Nc1ncc(C(F)(F)F)cc1Cl	-1.4	-1.0	3.0	9.1	17.7	-63.2
Cc1cc(C)c(C)c(S(=O)(=O)N2CCC(C(=O)N3CC(C)CC(C)C3)CC2)c1C (stereo unspecified)	.	0.7	.	.	.	.
CSC1=C(C#N)C(c2ccncc2)C(C(=O)Nc2ccccc2)=C(C)N1 (stereo unspecified)	-5.7	-2.2	-1.1	1.2	2.9	61.5*
CC(C)Cn1c(=O)n(C)c(=O)c2[nH]cnc21	.	0.0	.	2.2	1.7	-9.6
COc1ccc([C@@H]2[C@@H]3C(=O)N(C(C)(C)C)C(=O)[C@@H]3[C@]3(C)C(=O)N(c4cccc(Cl)c4)C(=O)N23)cc1	.	0.5	.	.	.	.
O=C(Nc1nc(-c2ccco2)cs1)c1ccccc1	2.5	0.0	-1.4	25.3	14.4	88.5*
Cc1cc(C(=O)Nc2c[nH]c(=O)[nH]c2=O)ccc1[N+](=O)[O-]	4.2	5.9	-0.8	0.9	5.4	57.1
COc1cc2c(cc1OC)CN(c1nc(-c3cccnc3)nc3ccccc13)CC2	-3.4	-2.7	10.2*	-9.0	-9.0	8.6
Cc1cc(C(=O)N(C)C2CCCCC2)no1	.	12.3	.	.	.	14.5
Cc1ccc(/C(O)=C2/C(=O)C(=O)N(CCN3CCOCC3)C2c2ccccn2)cc1 (stereo unspecified)	-1.1	22.1*	1.6	9.2	7.8	-7.9
Cc1cccn2c(CNCCSc3nccn3C)c(C(=O)N3CCCCC3)nc12	.	5.3	8.9*	1.1	-4.7	-21.5
CC(C)Cn1c(N)c(C(=O)COC(=O)c2ccc(O)cc2)c(=O)n(C)c1=O	8.7	-5.4	-3.5	-0.8	-1.2	51.8
COc1ccc(-c2cnc(SCC(=O)Nc3ccc4c(c3)OCO4)n2Cc2ccco2)cc1	-1.6	7.8	-0.7	7.3	-4.0	102.0*
CCOC(=O)c1c(CN2CCCCC2)n(C)c2cc(Br)c(OC)cc12	-2.8	-4.6	0.7	-2.6	-4.0	63.9*
CCC1CCCCN1CCCNC(=O)c1cn(CC(C)C)c(=O)c2cc(OC)c(OC)cc12 (stereo unspecified)	-3.8	-1.7	-1.5	0.1	-4.2	6.7
Cc1ccccc1CNC(=O)Cn1cnc(S(=O)(=O)N2CCCC2)c1	.	7.2	.	.	.	16.9
Cc1cccc(N2CCCn3c2nc2c3c(=O)[nH]c(=O)n2C)c1	.	-7.5	.	.	.	.
NC(=S)Nc1cccc2cc3ccccc3cc12	0.5	1.1	-2.3	-25.8	-7.7	96.8*
CC(=O)N1CCc2c(sc(NC(=O)C3COc4ccccc4O3)c2C(N)=O)C1 (stereo unspecified)	.	5.3	.	.	.	41.8
CN(C)c1cc(=O)n2c(n1)SCCC2	-2.9	71.7*	0.2	.	-1.9	44.8
CCN(CC(=O)NCc1ccc(Cl)cc1)C(=O)CCc1ccccc1O	.	-0.6	.	.	.	41.6
COC(=O)C(C)N1C(=O)S/C(=C/c2cc(C)n(C(C)C)c2C)C1=O (stereo unspecified)	-6.0	-2.0	9.4*	0.5	3.3	-12.8
O=c1c2ccsc2ncn1Cc1ccccc1F	0.4	.	14.8*	-1.1	0.0	23.4
Cn1c(=O)c2c(nc(Br)n2CCSc2ncccn2)n(C)c1=O	-3.2	24.7*	4.0	-0.5	-1.5	2.3
COc1ccc(-c2noc(C(C)NC(=O)c3ccco3)n2)cc1OC (stereo unspecified)	.	4.3	.	.	.	14.6
Cc1cccn2c(=O)c(C=C(C#N)C#N)c(N3CCN(c4ccccc4)CC3)nc12	.	25.0*	.	.	.	-3.5
COc1ccc(NC(=O)N(Cc2cc3cc(OC)ccc3[nH]c2=O)CC2CCCO2)cc1 (stereo unspecified)	-3.0	0.5	0.9	-0.5	-3.9	-0.8
Cc1ccc(S(=O)(=O)N2CCCCC2)cc1NC(=O)Cn1c(=O)cnc2ccccc21	-2.2	-2.8	2.7	-2.6	-1.6	60.0*
CCN(CC)S(=O)(=O)c1ccc(N2C(=O)Nc3ccccc3N2O)cc1	-0.6	0.7	0.6	-2.0	-0.1	-9.7
